High-throughput results from PubChem.
HKDC1 inh = HKDC1 (human) hexokinase inhibition; recombinant HKDC1, G6PDH/diaphorase resazurin coupled fluorescence; inhibition, % at 20 µM; 340,000 tested, 0.16% active; AID 493160;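 active = inhibition above about 35% when tested at 20 µM, limit read from the data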;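 note: plate controls were DMSO wells with enzyme for no effect and DMSO wells lacking enzyme for full effect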
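Assay system – recombinant HKDC1 (HK5) hexokinase enzyme, produced in-house · Input – HKDC1 at 5 µg/mL · Reagent – glucose plus 1 mM ATP as hexokinase substrates · Timing – 90 min reaction incubation at room temperature, dark · Measured by – G6PDH/diaphorase-coupled fluorescence, 1 mM NADP, 100 µM resazurin, 525/613 nm · Benchmarks – DMSO-enzyme wells negative, buffer-substituted wells positive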
EP2 mod = EP2 receptor (human) modulation. 260,000 tested, 0.83% active. AID 940. EP2-expressing cells, cAMP HTRF FRET, PGE2 co-stimulation. P43116. induction, % at 25 µM;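 active = compounds whose cAMP rise, as percent of the full-agonist control response, exceeds 60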;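 note: rat C6 glioma line stably carrying human EP2 under a CMV promoter; the protocol text gives 20 µM as final concentration; 100% = response of wells given 1 µM PGE2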
Target sequence (P43116 whole entry, looked up): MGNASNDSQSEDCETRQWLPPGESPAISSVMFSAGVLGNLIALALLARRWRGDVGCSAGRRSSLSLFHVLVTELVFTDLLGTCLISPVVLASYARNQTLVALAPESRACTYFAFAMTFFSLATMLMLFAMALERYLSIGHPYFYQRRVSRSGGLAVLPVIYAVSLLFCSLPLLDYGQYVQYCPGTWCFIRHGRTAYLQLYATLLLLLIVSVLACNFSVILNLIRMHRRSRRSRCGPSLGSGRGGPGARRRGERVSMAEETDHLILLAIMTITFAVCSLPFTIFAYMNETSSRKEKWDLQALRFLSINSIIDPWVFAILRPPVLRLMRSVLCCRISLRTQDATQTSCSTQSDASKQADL
PfG6PD inh = PfG6PD (Plasmodium falciparum) enzyme inhibition; PfGluPho enzyme, NADPH resazurin-diaphorase fluorescence; inhibition, % at 20 µM; 350,000 tested, 0.78% active; AID 504690;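 active = inhibition reaching at least a set limit at 20 µM in the primary screen, cut at about 59% in these data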;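 note: 0% = DMSO wells with substrate and 100% = DMSO wells lacking glucose-6-phosphate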
EP2 antag = blocks the human prostaglandin E2 receptor EP2; 260,000 tested, 0.52% active; inhibition, % at 25 µM; C6 glioma cells expressing human EP2, cAMP TR-FRET; cells stimulated with saturating PGE2; P43116;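 active = percent inhibition above 40 after rounding to a whole number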;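 note: rat C6 glioma host cells with rolipram phosphodiesterase inhibitor present; the protocol text gives 20 µM as final concentration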
TbHK1 inh = T. brucei hexokinase 1 inhibition; recombinant TbHK1, G6PDH-coupled NADH A340; inhibition, % at 10 µM; 220,000 tested, 0.11% active; AID 1430;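 active = inhibition of 50% or more in the single-dose primary screen; inactive = inhibition below 50%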
PHOSPHO1 block = blocks human PHOSPHO1 phosphatase activity. Q8TCT1. recombinant PHOSPHO1, absorbance phosphatase assay. inhibition, % at 13.3 µM. 290,000 tested, 1.1% active; in the data active = inhibition above about 60%
Target sequence (Q8TCT1 whole entry, looked up): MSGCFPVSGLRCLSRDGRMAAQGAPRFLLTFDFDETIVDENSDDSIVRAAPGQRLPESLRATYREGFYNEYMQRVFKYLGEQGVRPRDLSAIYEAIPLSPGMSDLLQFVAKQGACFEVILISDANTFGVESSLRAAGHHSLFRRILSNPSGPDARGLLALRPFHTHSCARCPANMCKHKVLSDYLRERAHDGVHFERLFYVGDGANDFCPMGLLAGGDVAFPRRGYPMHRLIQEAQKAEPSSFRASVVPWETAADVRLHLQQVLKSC
HKDC1 act conf = HKDC1 (human) activation, single-dose confirmed. AID 504708. inhibition, % at 20 µM. recombinant HKDC1, G6PDH/diaphorase resazurin fluorescence; stronger effect = lower value. 740 tested, 14% active. shares compounds with HKDC1 inh;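 active = inhibition at or below a set negative limit, negative inhibition meaning the enzyme was activated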
Active calls of the source: *; . = no result given. An excerpt weighted towards active compounds, which were near 2.5% of everything screened.

SMILES | HKDC1 inh | EP2 mod | PfG6PD inh | EP2 antag | TbHK1 inh | PHOSPHO1 block | HKDC1 act conf
Cc1cc(C(C)(C)C)oc1C(=O)N1CCC(C(=O)c2nc3ccccc3s2)CC1 | . | -3 | . | . | . | . | .
O=C(Nc1ccc(S(=O)(=O)Nc2ncccn2)cc1)c1ccc2ncsc2c1 | 34 | 15 | 15 | 10 | -9 | 28 | 33
COCCN1CC23C=CC(O2)C(C(=O)O)C3C1=O (stereo not given) | . | 22 | . | 5 | . | . | .
CCN(CC)c1ccc(CN(Cc2cccnc2)C(=O)c2cc3sccc3n2C)cc1 | . | 19 | . | 5 | . | . | .
CCN(CC)CCOC(=O)/C=C/c1ccccc1 | -8 | -22 | -5 | 14 | -1 | -4 | .
COCCN(C(=O)COC(=O)c1cc2c(s1)CCC2)c1c(N)n(Cc2ccccc2)c(=O)[nH]c1=O | 35* | . | 8 | . | . | . | 16
O=c1oc2cc(Oc3c([N+](=O)[O-])cc(C(F)(F)F)cc3[N+](=O)[O-])ccc2c2c1CCCC2 | 40* | 2 | 14 | 15 | -5 | 22 | 3
O=C1C(C2=C(O)c3ccccc3C2=O)=Nc2ccccc21 | -242 | -28 | 17 | 31 | -2 | 36 | -162*
O=C1c2ccccc2C(=O)c2c(NC(=O)c3ccc4c5c(ncnc35)-c3ccccc3C4=O)cccc21 | . | 16 | . | 33 | . | . | .
CCCc1n(CC(O)COc2ccc(I)cc2)c2ccccc2[n+]1C (stereo not given) | . | -1 | . | 10 | . | . | .
CCn1c(=O)c(C(=O)NCCCl)c(O)c2ccccc21 | . | -8 | . | 9 | . | . | .
COc1ccc(C2=C/C(=C\c3cccc4ccccc34)C(=O)O2)cc1OC | . | -58 | . | 9 | . | . | .
Oc1cccc(Nc2nc(-c3ccc(O)c(O)c3)cs2)c1 | . | -98 | . | 36 | . | . | .
CC1CCN(C(=O)CSc2nncn2C)CC1 | 1 | 12 | -1 | 5 | 0 | 28 | .
CC(C)n1cc(C(=O)N2CCC(c3ncncc3-c3ccncc3)CC2)cn1 | . | -6 | . | . | . | . | .
COc1ccccc1N(CC(=O)N/N=C/c1c(O)ccc2ccccc12)S(C)(=O)=O | -40 | -71 | -9 | 11 | -9 | 6 | -28
COc1cc(/C=C2\SC(=O)N(c3cccc(Cl)c3)C2=O)cc([N+](=O)[O-])c1O | 51* | -13 | -17 | 8 | 9 | 13 | -13
O=C1C2C(c3ccccc3)C=CC(c3ccccc3)C2C(=O)N1c1cccnc1 (stereo not given) | 1 | 36 | 1 | 7 | -4 | -4 | .
O=C(/C=C/Sc1ccccc1)c1ccccc1 | 36* | -45 | 25 | 15 | -17 | 16 | 2
O=C(CCc1ccccc1)NCC(=O)N/N=C/c1ccc(O)cc1O | -43 | -46 | -27 | 9 | -47 | 4 | -6
CCOC(=O)c1c(-c2ccncc2)csc1N | 3 | 9 | 16 | 10 | 7 | -21 | .
CC(=O)n1cc(N(C(=O)CCl)c2ccc([N+](=O)[O-])cc2)c2ccccc21 | 48* | -31 | 0 | 14 | -21 | 24 | 41
COc1cccc2cc(C(=O)Nc3ccc(F)cc3)c(=Nc3ccc(C(=O)O)cc3)oc12 | 77* | -25 | -9 | 7 | 2 | 20 | 9
CC(NC(=O)Cn1cc(C(=O)c2cccs2)c2ccccc21)c1ccccc1 (stereo not given) | . | -19 | . | 13 | . | . | .
CCc1ccc2[nH]c(=O)c(CN(Cc3ccccc3)C(c3nnnn3C3CCCCC3)C(C)C)cc2c1 (stereo not given) | . | 4 | . | 7 | . | . | .
SMILES | HKDC1 inh | EP2 mod | PfG6PD inh | EP2 antag | TbHK1 inh | PHOSPHO1 block | HKDC1 act conf
O=C(Sc1nnc(-c2ccccc2)o1)N1c2ccccc2Sc2ccccc21 | 37* | 21 | 27 | . | -7 | 5 | -9
S=c1[nH]nc(-c2cccc(Cl)c2)n1/N=C/c1ccc(-c2ccccc2Br)o1 | -9 | 23 | -1 | 22 | -40 | 3 | .
COc1ccc(N=C2NN=C(c3ccc4c(c3)OCCO4)CS2)cc1 | -84 | -2 | 33 | 41* | -31 | 98* | -33*
Oc1c(Br)cc(Br)cc1/C=N/c1nc2c(s1)CCCC2 | 37* | 49 | 80* | 11 | 3 | . | -2
O=C1OC(c2ccc(O)cc2)(c2ccc(O)cc2)c2ccccc21 | 2 | 41 | -48 | 16 | 7 | 4 | .
CCOC(=O)c1c(C)sc2c1N(C(=O)CCl)c1cc(Cl)ccc1S2 | 45* | 34 | 12 | 11 | -2 | 25 | 22
CCn1c(SCC(=O)Nc2ccc(C)c(Cl)c2)nc2c1c(=O)n(C)c(=O)n2C | . | -43 | . | 10 | . | . | .
CC(=NNC(=S)N1CCN(C2CCCCCC2)CC1)c1ccccn1 | -42 | . | 42 | . | . | . | -40*
CCC(=O)Nc1nn(C)c2nc3c(C)cccc3cc12 | 7 | -9 | 6 | 12 | -4 | 2 | .
CCC1(C)Cc2ccccc2-c2nc(NN)[nH]c(=O)c21 (stereo not given) | 4 | . | 36 | . | . | 48 | .
O=C(CSc1nnc2n(CC(=O)N3CCCC3)c3ccccc3n12)c1ccc2c(c1)OCCO2 | . | 12 | . | 12 | . | . | .
Cc1ccc(S(=O)(=O)Nc2ccc(O)c3ccccc23)c(C)c1 | 52* | . | 40 | . | . | 6 | 25
Nc1nc(N2CCN(c3ccccn3)CC2)nc2ccccc12 | -58 | . | -51 | . | . | 23 | -44*
Cc1ccccc1NC(=S)N/N=C/c1ccc(O)cc1O | -42 | -43 | -23 | 15 | -49 | 2 | -12
C/C(=N\NC(=O)c1c(C)nc2ccccn12)c1ccc(O)cc1O | -45 | . | -9 | . | . | 20 | -8
O=C(O)c1ccc(N2C(=O)/C(=C/c3ccc(-c4ccc([N+](=O)[O-])cc4)o3)C=C2c2ccccc2)cc1 | 43* | -17 | 25 | 7 | 28 | 16 | 1
CC(C)c1nc2oc3c(NCCO)ncnc3c2c2c1COC(C)(C)C2 | 46* | 2 | 56 | 4 | -16 | 20 | 66
CC(C)n1c(=O)oc2cc(S(=O)(=O)NC3(CN4CCCC4)CCCCC3)ccc21 | . | -52 | . | 8 | . | . | .
CCCOc1ccc(Cl)cc1C1C2=C(CCCC2=O)NC2=C1C(=O)CCC2 | . | -4 | . | 8 | . | . | .
Cc1cc(C)nc(NS(=O)(=O)c2ccc(NC(=O)/C=C/c3cccs3)cc2)n1 | . | -1 | . | 8 | . | . | .
Cc1ccc(N=Nc2ccc(O)c3ncccc23)cc1C | -43 | 28 | -20 | 7 | -5 | -28 | -40*
CCOC(=O)CSC1=NC(=O)/C(=C/c2ccc(Br)cc2)S1 | 16 | -84 | 20 | 15 | -2 | -18 | .
O=C(c1c[nH]c(C(=O)C(Cl)(Cl)Cl)c1)c1ccccc1F | 37* | . | -6 | . | . | 11 | 1
